# Measured values as given in ChEMBL document CHEMBL4706541, “Design and synthesis of 1H-indazole-3-carboxamide derivatives as potent and selective PAK1 inhibitors with anti-tumour migration and invasion activities” (Eur J Med Chem, 2020).
# The source made the active and inactive calls. No cut-off for these calls is given here.
# Tests used:
# [1] = biological target: T1, Serine/threonine-protein kinase PAK 4 (Homo sapiens, UniProt O96013); assay: (§1) Inhibtion of full length recombinant human N-terminal GST/His6-tagged PAK4 expressed in baculovirus infected sf9 insect cells assessed as residual activity at 0.1 uM using tetra LRRWSLG as substrate preincubated for 20 min followed by [gamma33P]ATP addition and measured after 120 mins by Hotspot assay relative to control; settings: time 140.0 min
# Outline: (§2)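 Radiometric HotSpot kinase assay. Kinase and substrate are combined in 20 mM Hepes pH 7.5, 10 mM MgCl2, 1 mM EGTA, 0.02% Brij35, 0.02 mg/mL BSA, 0.1 mM Na3VO4, 2 mM DTT and 1% DMSO. Compound is added and preincubated 20 min at room temperature. The reaction starts with ATP plus 33P-ATP at 10 µM final and runs 120 min at 25 °C. Filter-binding read-out, given as % activity remaining versus DMSO.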
# Target sequence in this assay (O96013 whole entry, looked up): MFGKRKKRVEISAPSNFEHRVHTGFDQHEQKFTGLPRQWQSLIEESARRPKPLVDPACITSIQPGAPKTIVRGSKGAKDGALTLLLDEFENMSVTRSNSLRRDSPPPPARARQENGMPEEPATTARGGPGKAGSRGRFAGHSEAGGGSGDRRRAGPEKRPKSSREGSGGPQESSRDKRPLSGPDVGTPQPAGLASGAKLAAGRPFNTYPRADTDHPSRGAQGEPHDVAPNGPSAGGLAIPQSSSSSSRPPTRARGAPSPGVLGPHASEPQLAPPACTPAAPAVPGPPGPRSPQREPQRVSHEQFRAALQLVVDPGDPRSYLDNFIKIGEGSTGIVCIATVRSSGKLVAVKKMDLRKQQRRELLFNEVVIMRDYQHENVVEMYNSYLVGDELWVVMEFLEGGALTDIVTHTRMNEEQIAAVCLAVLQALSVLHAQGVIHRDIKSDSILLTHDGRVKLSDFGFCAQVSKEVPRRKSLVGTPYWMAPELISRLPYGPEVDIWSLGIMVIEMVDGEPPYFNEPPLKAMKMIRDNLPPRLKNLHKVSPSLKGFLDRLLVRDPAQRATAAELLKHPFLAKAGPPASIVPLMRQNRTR
# [2] = biological target: Tyrosine-protein kinase JAK1 (Homo sapiens) (UniProt P23458); assay: Inhibition of JAK1 (unknown origin) assessed as residual activity at 0.1 uM preincubated for 20 min followed by [gamma33P]ATP addition and measured after 120 mins by Hotspot assay relative to control; settings: time 140.0 min; outline: as §2
# Sequence of Tyrosine-protein kinase JAK1 (Homo sapiens) (P23458 whole entry): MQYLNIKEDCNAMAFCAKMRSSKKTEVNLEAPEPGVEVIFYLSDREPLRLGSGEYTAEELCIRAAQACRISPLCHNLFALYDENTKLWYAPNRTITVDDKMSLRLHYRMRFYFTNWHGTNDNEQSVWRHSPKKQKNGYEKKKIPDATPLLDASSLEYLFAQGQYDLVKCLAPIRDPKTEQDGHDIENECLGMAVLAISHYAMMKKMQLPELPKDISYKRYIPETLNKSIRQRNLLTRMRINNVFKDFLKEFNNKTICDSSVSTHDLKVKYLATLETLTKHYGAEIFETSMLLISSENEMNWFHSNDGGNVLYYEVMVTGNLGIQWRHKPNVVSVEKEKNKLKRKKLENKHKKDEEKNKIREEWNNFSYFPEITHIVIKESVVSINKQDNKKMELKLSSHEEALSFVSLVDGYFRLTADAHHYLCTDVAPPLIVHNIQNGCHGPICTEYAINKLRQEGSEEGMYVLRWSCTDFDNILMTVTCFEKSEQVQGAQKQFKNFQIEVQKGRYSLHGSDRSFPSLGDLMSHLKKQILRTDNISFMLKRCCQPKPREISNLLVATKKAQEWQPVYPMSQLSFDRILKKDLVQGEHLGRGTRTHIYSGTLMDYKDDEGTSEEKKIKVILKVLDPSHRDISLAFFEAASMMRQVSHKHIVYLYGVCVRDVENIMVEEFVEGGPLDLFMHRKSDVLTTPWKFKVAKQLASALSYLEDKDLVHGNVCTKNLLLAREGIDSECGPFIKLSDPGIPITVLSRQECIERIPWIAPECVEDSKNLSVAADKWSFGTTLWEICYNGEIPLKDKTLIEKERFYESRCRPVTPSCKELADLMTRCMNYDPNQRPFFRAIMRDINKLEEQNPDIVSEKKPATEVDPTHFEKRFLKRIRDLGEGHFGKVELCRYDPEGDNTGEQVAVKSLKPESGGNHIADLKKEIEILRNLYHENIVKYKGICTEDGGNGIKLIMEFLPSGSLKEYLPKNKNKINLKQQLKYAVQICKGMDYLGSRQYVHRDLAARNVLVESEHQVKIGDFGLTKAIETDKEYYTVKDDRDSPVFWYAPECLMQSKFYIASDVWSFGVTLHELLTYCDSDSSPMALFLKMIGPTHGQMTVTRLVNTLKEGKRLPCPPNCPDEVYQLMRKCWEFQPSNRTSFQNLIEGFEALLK
# [3] = biological target: Receptor-type tyrosine-protein kinase FLT3 (Homo sapiens) (UniProt P36888); assay: Inhibition of FLT3 (unknown origin) assessed as residual activity at 0.1 uM preincubated for 20 min followed by [gamma33P]ATP addition and measured after 120 mins by Hotspot assay relative to control; settings: time 140.0 min; outline: as §2
# [4] = biological target: Tyrosine-protein kinase BTK (Homo sapiens) (UniProt Q06187); assay: Inhibition of BTK (unknown origin) assessed as residual activity at 0.1 uM preincubated for 20 min followed by [gamma33P]ATP addition and measured after 120 mins by Hotspot assay relative to control; settings: time 140.0 min; outline: as §2
# Sequence of Tyrosine-protein kinase BTK (Homo sapiens) (Q06187 whole entry): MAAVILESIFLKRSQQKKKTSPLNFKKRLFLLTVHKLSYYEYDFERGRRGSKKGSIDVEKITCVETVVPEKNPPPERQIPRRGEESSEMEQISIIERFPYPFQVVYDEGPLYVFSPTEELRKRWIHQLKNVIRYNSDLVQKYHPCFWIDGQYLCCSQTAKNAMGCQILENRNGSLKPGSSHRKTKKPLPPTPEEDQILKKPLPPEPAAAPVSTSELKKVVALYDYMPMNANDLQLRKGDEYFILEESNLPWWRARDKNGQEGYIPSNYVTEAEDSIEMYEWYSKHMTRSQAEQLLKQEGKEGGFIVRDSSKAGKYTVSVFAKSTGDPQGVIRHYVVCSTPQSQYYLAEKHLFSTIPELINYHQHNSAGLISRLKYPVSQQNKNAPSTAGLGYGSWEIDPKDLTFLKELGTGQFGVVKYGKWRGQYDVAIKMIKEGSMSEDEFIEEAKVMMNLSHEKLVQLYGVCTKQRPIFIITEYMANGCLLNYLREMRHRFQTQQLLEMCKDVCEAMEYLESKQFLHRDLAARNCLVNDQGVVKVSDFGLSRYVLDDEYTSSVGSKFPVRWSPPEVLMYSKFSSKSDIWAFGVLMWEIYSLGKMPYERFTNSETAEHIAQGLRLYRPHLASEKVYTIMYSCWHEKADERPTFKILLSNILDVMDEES
# [5] = biological target: Vascular endothelial growth factor receptor 2 (Homo sapiens) (UniProt P35968); assay: Inhibition of VEGFR2 (unknown origin) assessed as residual activity at 0.1 uM preincubated for 20 min followed by [gamma33P]ATP addition and measured after 120 mins by Hotspot assay relative to control; settings: time 140.0 min; outline: as §2
# [6] = biological target: Tyrosine-protein kinase SYK (Homo sapiens) (UniProt P43405); assay: Inhibition of SYK (unknown origin) assessed as residual activity at 0.1 uM preincubated for 20 min followed by [gamma33P]ATP addition and measured after 120 mins by Hotspot assay relative to control; settings: time 140.0 min; outline: as §2
# [7] = biological target: Serine/threonine-protein kinase PAK 3 (Homo sapiens) (UniProt O75914); assay: as §1, with “PAK3” for “PAK4”, “in” for “in baculovirus infected”; settings: time 140.0 min; outline: as §2
# [8] = biological target: T1, Serine/threonine-protein kinase PAK 4; assay: Inhibition of full length recombinant human N-terminal GST/His6-tagged PAK4 expressed in baculovirus infected sf9 insect cells using tetra LRRWSLG as substrate preincubated for 20 min followed by [gamma33P]ATP addition and measured after 120 mins by Hotspot assay
# Target sequence in this assay (O96013 whole entry): as the sequence (O96013 whole entry, looked up) above
# MDA-MB-231 [9] = assay: Antimigratory activity against human MDA-MB-231 cells after 24 hrs by inverted microscopic based Wound healing assay; format: functional, cell-based; settings: dose 0.25-1 µM
# Outline: (§3)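 Cells grown to confluence and scratched with a sterile pipette tip, or placed at 1×10^5 cells in serum-free DMEM with 0.1% […] in the upper part of Matrigel-coated Boyden chambers over DMEM with 10% FBS. Compound treatment for 24 h at 37 °C. Read-out is wound distance from images or the count of invaded cells on the lower filter face after fixing and staining. Data given as means ± SD.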
# [10] = biological target: Tyrosine-protein kinase receptor UFO (Homo sapiens) (UniProt P30530); assay: Inhibition of AXL (unknown origin) assessed as residual activity at 0.1 uM preincubated for 20 min followed by [gamma33P]ATP addition and measured after 120 mins by Hotspot assay relative to control; settings: time 140.0 min; outline: as §2
# [11] = biological target: ALK tyrosine kinase receptor (Homo sapiens) (UniProt Q9UM73); assay: Inhibition of ALK (unknown origin) assessed as residual activity at 0.1 uM preincubated for 20 min followed by [gamma33P]ATP addition and measured after 120 mins by Hotspot assay relative to control; settings: time 140.0 min; outline: as §2
# [12] = biological target: Mitogen-activated protein kinase 14 (Homo sapiens) (UniProt Q16539); assay: Inhibition of P38alpha (unknown origin) assessed as residual activity at 0.1 uM preincubated for 20 min followed by [gamma33P]ATP addition and measured after 120 mins by Hotspot assay relative to control; settings: time 140.0 min; outline: as §2
# Sequence of Mitogen-activated protein kinase 14 (Homo sapiens) (Q16539 whole entry): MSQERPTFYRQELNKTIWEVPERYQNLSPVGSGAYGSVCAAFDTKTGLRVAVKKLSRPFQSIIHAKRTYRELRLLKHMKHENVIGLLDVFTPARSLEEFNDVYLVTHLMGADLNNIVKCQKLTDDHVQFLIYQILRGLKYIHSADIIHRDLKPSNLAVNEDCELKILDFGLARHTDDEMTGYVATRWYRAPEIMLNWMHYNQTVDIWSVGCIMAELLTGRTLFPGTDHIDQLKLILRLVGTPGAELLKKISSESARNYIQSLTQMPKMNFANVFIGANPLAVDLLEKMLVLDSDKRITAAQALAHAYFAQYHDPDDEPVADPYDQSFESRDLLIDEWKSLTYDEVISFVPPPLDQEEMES
# [13] = biological target: Serine/threonine-protein kinase PAK 1 (Homo sapiens, UniProt Q13153); assay: Inhibition of PAK1 in human MDA-MB-231 cells assessed as reduction in snail protein expression at 2.5 to 20 uM after 1 to 24 hrs by Western blot analysis; format: cell-based; settings: dose 2.5-20 µM, time 1-24 hrs
# Sequence of Serine/threonine-protein kinase PAK 1 (Q13153 whole entry): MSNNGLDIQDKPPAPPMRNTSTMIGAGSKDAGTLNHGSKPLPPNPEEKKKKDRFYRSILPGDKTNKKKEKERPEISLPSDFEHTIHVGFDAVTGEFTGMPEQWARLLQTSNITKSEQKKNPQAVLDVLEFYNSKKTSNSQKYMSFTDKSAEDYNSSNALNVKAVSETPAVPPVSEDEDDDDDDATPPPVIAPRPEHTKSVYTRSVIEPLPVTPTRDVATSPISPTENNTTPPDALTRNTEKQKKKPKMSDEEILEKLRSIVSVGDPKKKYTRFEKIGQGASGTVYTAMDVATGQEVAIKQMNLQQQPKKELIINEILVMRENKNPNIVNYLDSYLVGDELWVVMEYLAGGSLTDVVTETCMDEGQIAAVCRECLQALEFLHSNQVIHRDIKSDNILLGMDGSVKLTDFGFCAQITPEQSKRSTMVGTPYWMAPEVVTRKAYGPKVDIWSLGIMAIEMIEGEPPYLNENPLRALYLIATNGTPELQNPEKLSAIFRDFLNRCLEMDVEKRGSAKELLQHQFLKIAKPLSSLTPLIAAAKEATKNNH
# Outline: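 Whole-cell extracts made from 1×10^6 treated cells in RIPA buffer (50 mM Tris/HCl pH 7.4, 150 mM NaCl, 1% NP-40, 0.25% deoxycholate, 1 mM EDTA, protease inhibitors). Proteins separated by SDS-PAGE, blotted to PVDF and blocked in 5% milk in TBS-T. Membranes probed for PAK1, phospho-PAK1 Ser144, Snail and actin, with β-actin as loading control. ECL detection.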
# [14] = biological target: Tyrosine-protein kinase Lck (Homo sapiens) (UniProt P06239); assay: Inhibition of LCK (unknown origin) assessed as residual activity at 0.1 uM preincubated for 20 min followed by [gamma33P]ATP addition and measured after 120 mins by Hotspot assay relative to control; settings: time 140.0 min; outline: as §2
# [15] = biological target: Serine/threonine-protein kinase PAK 6 (Homo sapiens) (UniProt Q9NQU5); assay: as §1, with “PAK6” for “PAK4”, “in” for “in baculovirus infected”; settings: time 140.0 min; outline: as §2
# Sequence of Serine/threonine-protein kinase PAK 6 (Homo sapiens) (Q9NQU5 whole entry, looked up): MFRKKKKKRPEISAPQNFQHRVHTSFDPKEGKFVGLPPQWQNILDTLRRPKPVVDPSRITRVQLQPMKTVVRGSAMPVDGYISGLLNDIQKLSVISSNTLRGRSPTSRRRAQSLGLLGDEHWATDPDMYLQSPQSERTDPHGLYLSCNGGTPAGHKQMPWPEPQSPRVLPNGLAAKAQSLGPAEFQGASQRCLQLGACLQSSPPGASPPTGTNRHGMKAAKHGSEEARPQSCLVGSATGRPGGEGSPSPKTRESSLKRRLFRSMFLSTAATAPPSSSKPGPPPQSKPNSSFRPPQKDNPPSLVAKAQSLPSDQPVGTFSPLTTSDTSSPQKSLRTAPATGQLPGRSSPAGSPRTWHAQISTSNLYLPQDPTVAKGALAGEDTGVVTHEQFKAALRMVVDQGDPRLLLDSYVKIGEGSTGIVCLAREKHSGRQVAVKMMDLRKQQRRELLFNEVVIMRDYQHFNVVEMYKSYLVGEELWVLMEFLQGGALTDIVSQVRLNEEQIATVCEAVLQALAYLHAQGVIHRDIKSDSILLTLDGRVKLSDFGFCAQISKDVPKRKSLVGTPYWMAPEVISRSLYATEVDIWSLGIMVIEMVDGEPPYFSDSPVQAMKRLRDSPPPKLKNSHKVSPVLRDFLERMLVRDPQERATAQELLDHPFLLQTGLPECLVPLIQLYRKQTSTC
# [16] = biological target: CDK6/cyclin D1 (Homo sapiens) (UniProt P24385+Q00534); assay: Inhibition of CDK6/cyclin Dl (unknown origin) assessed as residual activity at 0.1 uM preincubated for 20 min followed by [gamma33P]ATP addition and measured after 120 mins by Hotspot assay relative to control; format: protein-complex assay; settings: time 140.0 min; outline: as §2
# MDA-MB-231 [17] = assay: Antiinvasive activity against human MDA-MB-231 cells assessed as decrease is number of penetrated cells at 0.25 to 1 uM after 24 hrs by inverted microscopic based Transwell invasion assay relative to control; format: functional; set-up: scale not given: the % may be the effect or the level left; settings: dose 0.25-1 µM; outline: as §3
# HCT-116 = assay: Antiproliferative activity against human HCT-116 cells assessed as growth inhibition at 1 uM after 72 hrs by Cell Titer-Glo assay relative to control; format: functional; settings: read-out: GI
# Outline: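 Cells kept at 37 °C in 5% CO2 and plated at 4000 per well. Treated with compound for 72 h. Viability read by CellTiter-Glo luminescence. Each compound run in duplicate, data as means ± SD.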
# [18] = biological target: Serine/threonine-protein kinase B-raf (Homo sapiens) (UniProt P15056); assay: Inhibition of BRAF (unknown origin) assessed as residual activity at 0.1 uM preincubated for 20 min followed by [gamma33P]ATP addition and measured after 120 mins by Hotspot assay relative to control; settings: time 140.0 min; outline: as §2
# Sequence of Serine/threonine-protein kinase B-raf (Homo sapiens) (P15056 whole entry): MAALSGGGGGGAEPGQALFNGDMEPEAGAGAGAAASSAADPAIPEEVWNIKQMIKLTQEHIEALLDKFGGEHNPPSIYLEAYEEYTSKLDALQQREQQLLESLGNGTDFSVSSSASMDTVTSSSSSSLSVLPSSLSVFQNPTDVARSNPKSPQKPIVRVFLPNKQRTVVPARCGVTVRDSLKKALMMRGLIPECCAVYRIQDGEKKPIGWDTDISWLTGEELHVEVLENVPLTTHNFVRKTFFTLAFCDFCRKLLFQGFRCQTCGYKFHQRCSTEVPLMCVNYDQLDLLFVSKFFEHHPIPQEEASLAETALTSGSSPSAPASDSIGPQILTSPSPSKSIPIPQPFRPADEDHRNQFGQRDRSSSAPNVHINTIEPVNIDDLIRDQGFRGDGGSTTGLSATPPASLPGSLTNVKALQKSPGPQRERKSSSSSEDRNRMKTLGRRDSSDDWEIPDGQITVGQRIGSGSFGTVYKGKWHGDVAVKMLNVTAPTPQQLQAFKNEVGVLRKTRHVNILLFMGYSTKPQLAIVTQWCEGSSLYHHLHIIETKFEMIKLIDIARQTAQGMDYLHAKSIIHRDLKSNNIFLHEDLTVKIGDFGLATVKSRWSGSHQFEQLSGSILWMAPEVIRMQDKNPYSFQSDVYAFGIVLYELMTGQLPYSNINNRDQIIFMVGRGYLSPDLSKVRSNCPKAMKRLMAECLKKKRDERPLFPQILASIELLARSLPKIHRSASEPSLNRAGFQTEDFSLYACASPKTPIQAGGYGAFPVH
# [19] = biological target: Ephrin type-A receptor 1 (Homo sapiens) (UniProt P21709); assay: Inhibition of EPHA1 (unknown origin) assessed as residual activity at 0.1 uM preincubated for 20 min followed by [gamma33P]ATP addition and measured after 120 mins by Hotspot assay relative to control; settings: time 140.0 min; outline: as §2
compound,measurement,setting,value
Cc1cccn(-c2ccc(-c3ccc4c(C(=O)NCc5ccncc5)n[nH]c4c3)c(Cl)c2)c1=O,Activity,[1],104%
same,Activity,[2],88.7%
same,Activity,[3],98.8%
same,Activity,[4],99.1%
same,Activity,[5],92.4%
same,Activity,[6],94.2%
same,Activity,[7],33.9%
same,IC50,[8],> 10 µM
same,Activity,MDA-MB-231 [9],Dose-dependent effect
same,Activity,[10],88.4%
same,Activity,[11],97%
same,Activity,[12],78%
same,inhibition,[13],Active
same,Activity,[14],88.6%
same,Activity,[15],80%
same,Activity,[16],112%
same,Activity,MDA-MB-231 [17],<40%
same,inhibition of growth at 1 µM,HCT-116,8.73%
same,Activity,[18],84.4%
same,Activity,[19],91.9%
